Laboratory results reported in ChEMBL document CHEMBL1833943, “Synthesis and structure-activity relationships of varied ether linker analogues of the antitubercular drug (6S)-2-nitro-6-{[4-(trifluoromethoxy)benzyl]oxy}-6,7-dihydro-5h-imidazo[2,1-b][1,3]oxazine (PA-824)” (J Med Chem, 2011).
Converted amounts (≈) assume the structure as drawn.

Key:
[1] = Aqueous solubility of the compound in 0.1 M hydrochloric acid at pH 1 by HPLC analysis; type: physicochemical
[2] = Aqueous solubility of the compound in water at pH 7 by HPLC analysis; type: physicochemical
How it was run: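 Solubility measured in water at pH 7 and 20 °C, quantified by HPLC.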

[3] = system: Mycobacterium tuberculosis; experiment: Antituberculosis activity against Mycobacterium tuberculosis H37Rv under aerobic conditions by microplate alamar blue assay; type: functional
[4] = system: Mycobacterium tuberculosis; experiment: Antituberculosis activity against Mycobacterium tuberculosis H37Rv under anaerobic conditions by fluorescence based low-oxygen-recovery assay; type: functional
[5] = Metabolic stability in human liver microsomes at 1 uM measured as compound remaining after 1 hr by LC/MS/MS analysis; type: ADME, Microsome; conditions: read-out: Stability
[6] = Metabolic stability in CD1 mouse liver microsomes at 1 uM measured as compound remaining after 1 hr by LC/MS/MS analysis; type: ADME, Microsome; conditions: read-out: Stability
[7] = system: Mycobacterium tuberculosis; experiment: Antituberculosis activity against Mycobacterium tuberculosis H37Rv infected in BALB/c mouse acute infection model assessed as fold reduction in bacterial CFU in lungs at 100 mg/kg, po administered for 5 days a week for 3 weeks beginning on day 11 postinfection relative to PA-824; type: functional
How it was run: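 Mice with acute M. tb infection dosed orally at 100 mg/kg daily, 5 days each week, standard 3 week assay. Lung CFUs counted. Value is the fold CFU decrease for the compound divided by the fold CFU decrease for the internal reference standard run in the same experiment.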

[8] = Metabolic stability in human liver microsomes at 1 uM measured as compound remaining after 45 mins by LC/MS/MS analysis; type: ADME, Microsome; conditions: read-out: Stability
[9] = system: Mus musculus; experiment: Toxicity in Mycobacterium tuberculosis H37Rv infected BALB/c mouse at 100 mg/kg, po administered for 5 days a week for 3 weeks beginning on day 11 postinfection; type: organism-based; design: dose 100 mg/kg, route oral; conditions: in vivo
[10] = system: Mycobacterium tuberculosis; experiment: Antituberculosis activity against Mycobacterium tuberculosis H37Rv infected in BALB/c mouse chronic infection model assessed as fold reduction in bacterial CFU in lungs at 100 mg/kg, po administered for 5 days a week for 3 weeks beginning on day 70 postinfection relative to OPC-67683; type: functional
How it was run: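 Chronic M. tb infection model with dosing starting ~70 days post infection, once bacteria are in a plateau phase of growth. Oral 100 mg/kg daily, 5 days/week, 3 weeks. Lung CFUs counted. Value is the fold CFU reduction for the compound relative to the fold reduction for the reference agent.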

Compound | solubility [2] [µg/mL] | MIC [3] [µM] | MIC [4] [µM] | remaining at 1 h, 1 µM [5] [%] | remaining at 1 h, 1 µM [6] [%] | remaining at 0.75 h, 1 µM [8] [%] | also measured
O=[N+]([O-])c1cn2c(n1)OC[C@@H](OCC#Cc1ccc(-c3ccc(OC(F)(F)F)cc3)nc1)C2 | 0.72 (≈ 1.56 µM) | 0.09 (≈ 0.0414 µg/mL) | 0.52 (≈ 0.239 µg/mL) | 93 | 90 |  | solubility [1]: 4 µg/mL (≈ 8.69 µM); fold change (FC) [7]: 1
C[C@@H](O[C@@H]1COc2nc([N+](=O)[O-])cn2C1)c1ccc(OC(F)(F)F)cc1 |  |  |  |  |  | 60 | 
C[C@H](O[C@@H]1COc2nc([N+](=O)[O-])cn2C1)c1ccc(OC(F)(F)F)cc1 |  |  |  |  |  | 73 | 
CC(O[C@@H]1COc2nc([N+](=O)[O-])cn2C1)c1ccc(-c2ccc(OC(F)(F)F)cc2)cc1 (some centres not stated) | 0.84 (≈ 1.87 µM) | 0.19 (≈ 0.0854 µg/mL) | 1.5 (≈ 0.674 µg/mL) | 100 | 92 |  | Activity [9]: Toxic
O=[N+]([O-])c1cn2c(n1)OC[C@@H](OCc1ccc(OC(F)(F)F)cc1)C2 [PRETOMANID] |  |  |  |  |  | 93 | fold change (FC) [10]: 0.14
